In article PMC5520516 (British Journal of Cancer, 2017):
pIC50: −log10 of the molar value. Structures can show the parent of a compound that is named as a salt. Where two headings read alike, the source gives them in different places.

Assays:
[1] = tested on: NCI 60-cell line panel (60 human tumour cell lines); details: cited from earlier work
[2] = cited from earlier work
[3] = at 30 min; ref Burger et al, 2007; cited from earlier work
[4] = tested on: two human renal cell cancer HTXs, a breast cancer HTX and a murine syngeneic colon cancer; details: P<0.01; ref Burger et al, 2007; cited from earlier work
[5] = tested on: microtubules; details: ref Bonezzi et al, 2009; cited from earlier work
[6] = tested on: endothelial cell; details: in vitro; ref Bonezzi et al, 2009; cited from earlier work
[7] = tested on: tumour blood vessels; details: in vivo; ref Bonezzi et al, 2009; cited from earlier work
[8] = tested on: well-vascularised breast cancer HTX; test: Antitumour activity in well-vascularised breast cancer HTX; type: in vivo, human; details: for antitumour activity at tolerated doses / antitumour activity at toxic dose levels: SD, i.p.
[9] = tested on: doxorubicin-resistant, oestrogen receptor negative human breast cancer xenograft MT-3/ADR; test: Antitumour activity in MT-3/ADR xenograft; type: in vivo
[10] = Pre-formulation / solubility; type: physicochemical
[11] = tested on: NCI 60-cell line panel (60 human tumour cell lines); test: NCI in vitro 60-cell line screen; type: cell-based
Outline: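 Test compounds were run in each of the 60 human tumour cell lines for 48 h of drug exposure. The data were summarised as a mean graph with COMPARE analysis.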

[12] = tested on: advanced cancer; details: phase I, ref Seckl et al, 2012, cited from earlier work
[13] = ref Bradshaw and Westwell, 2004

Compound: Cc1cc(-c2nc3cc(F)ccc3s2)ccc1N [5F 203]
- GI50 ([1]; NCI 60-cell line screen, ref Bradshaw and Westwell, 2004): low nanomolar
- selectivity in NCI 60-cell line screen [1, 13]: selectivity against breast and ovarian cancer sub-panels

Compound: COc1ccc(/C=C\c2cc(OC)c(OC)c(OC)c2)cc1O [Combretastatin A-4, reference compound]
- solubility ([2]; ref Dark et al, 1997, Tozer et al, 2002): poorly soluble

Compound: COc1ccc(C2=CN3C(=O)c4cc(OC)c(OC)cc4N=C[C@@H]3C2)cc1 [DRH-417]
- peak plasma concentration [3]: 171 nM
- pIC50 ([1]; read-out: mean IC50, NCI 60-cell line panel, ref Burger et al, 2007): 8.52
- antitumour activity in vivo [4]: marked activity

Compound: COc1ccc(-c2cncn2-c2cc(OC)c(OC)c(OC)c2)cc1 [NSC733436]
- effect on microtubules [5]: disorganised microtubules
- effect on endothelial cell morphology and capillary formation [6]: selectively affected endothelial cell morphology and capillary formation
- blood vessel shutdown and tumour necrosis [7]: caused blood vessel shutdown and tumour necrosis
- antitumour activity at tolerated doses [8]: moderate
- antitumour activity at toxic dose levels [8]: more pronounced

Compound: COc1ccc(-c2cncn2-c2cc(OC)c(OC)c(OC)c2)cc1F [NSC736359]
- effect on microtubules [5]: disorganised microtubules
- effect on endothelial cell morphology and capillary formation [6]: selectively affected endothelial cell morphology and capillary formation
- blood vessel shutdown and tumour necrosis [7]: caused blood vessel shutdown and tumour necrosis
- antitumour activity at tolerated doses [8]: moderate
- antitumour activity at toxic dose levels [8]: more pronounced

Compound: COc1cc(-n2cncc2-c2ccc3ccccc3c2)cc(OC)c1OC [NSC736992]
- effect on microtubules [5]: disorganised microtubules
- effect on endothelial cell morphology and capillary formation [6]: selectively affected endothelial cell morphology and capillary formation
- blood vessel shutdown and tumour necrosis [7]: caused blood vessel shutdown and tumour necrosis
- antitumour activity at tolerated doses [8]: moderate
- antitumour activity at toxic dose levels [8]: more pronounced

Compound: COc1ccc2c(c1)[nH]c(=O)c1c3ccccc3cn21 [NSC 734237]
- antitumour activity at the MTD ([9]; MTD, i.p., d8–12, 15–19): significant activity
- antitumour activity ([9]; i.p., d8–12, 15–19): dose-dependent antitumour activity
- CD31+ microvessel density (immunohistochemistry) ([9]; in vivo): dose-dependent reduction
- Ki-67 staining (immunohistochemistry) ([9]; in vivo): dose-dependent reduction
- solubility [10]: quite insoluble
- differential activity [11]: reasonable, but inconclusive

Compound: Cc1cc(-c2nc3cc(F)ccc3s2)ccc1NC(=O)[C@@H](N)CCCCN.Cl.Cl [Phortress]
- water solubility [2, 13]: water-soluble
- MTD ([12]; preliminary data): not reached
- tolerability ([12]; preliminary data): well tolerated
- patients classified as having stable disease ([12]; Thirty-three per cent of the patients): 14/42

Compound: COc1cc(-n2cncc2-c2ccc3ccccc3c2)cc(OC)c1OC [water-soluble salt of NSC736992]
- density (size and number) of CD31+ blood vessels ([8]; alone or in combination): not affected
- efficacy in combination with carboplatin or taxol ([8]; combination with carboplatin or taxol): not increased
- efficacy (additional studies) ([8]; same HTX, also with other treatment schedules): moderate to borderline
